# In article PMC2831214 (Nature chemical biology, 2010):
# “Also recorded” adds a separate entry of the source. Numbered stars: 1 amine (or outer) side, 2 acyl side, 3 side chain; on linkers, the order of the positions; unused ones are H or OH. Bridge positions count the residues as written; N and C are the ends. Square brackets hold non-standard residues; d marks the D form. Peptide text beside a SMILES is read from it. I, II: the chains in the order shown. Actinocin(9to1) = Cc1c2oc3c(C)ccc(C(=O)[*:1])c3nc-2c(C(=O)[*:2])c(N)c1=O; NMeV = CN[C@H](C(=O)O)C(C)C; Sar = CNCC(=O)O
# What was measured:
# [1] = tested on: RNA synthesis in HeLa cells; assay: RNA synthesis; type: cell-based; settings: [3H]uridine 2 h
# Method in brief: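 HeLa cells exposed to a range of test compound concentrations with [3H]uridine for 2 h. TCA-precipitated material on PVDF membrane quantified by scintillation counting. Actinomycin D and cycloheximide served as controls.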
# [2] = tested on: protein synthesis in HeLa cells; assay: De novo protein synthesis by [35S]cysteine/methionine metabolic labeling; type: cell-based; settings: for Effect on protein synthesis (translation): metabolic labeling 2 h
# Method in brief: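 HeLa cells were given varying concentrations of test compound with [35S]cysteine/methionine for 2 h. TCA-precipitated proteins were collected on PVDF membrane and scintillation counted. Cycloheximide served as translation-inhibitor control and actinomycin D as transcription-inhibitor control. Runs were in triplicate, with s.d. shown.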
# [3] = target: eEF1A-mediated binding of aminoacyl-tRNA to ribosomes (Oryctolagus cuniculus, UniProt G1SNY0+G1T040); assay: eEF1A-dependent aminoacyl-tRNA binding; type: biochemical, rabbit; settings: 200 µM compound
# Method in brief: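 89 pmol ribosomes in 20 mM HEPES pH 7.4, 100 mM KCl, 10 mM MgCl2, 1 mM DTT were mixed with 200 ng poly(U), 2.2 µg eEF1A, 150 µM GDPNP and 200 µM compound before 10 pmol [14C]Phe-tRNAPhe was added. After 10 min at 37 °C, samples were diluted, filtered through nitrocellulose, rinsed and scintillation counted (1 pmol = 1100 dpm).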
# [4] = target: eEF2-mediated translocation (Oryctolagus cuniculus, UniProt G1SNY0+G1T040); assay: eEF2-dependent translocation; type: biochemical, rabbit; settings: 200 µM compound
# [5] = target: ribosome on rabbit β-globin mRNA (Oryctolagus cuniculus, UniProt G1SNY0+G1T040); assay: Toeprinting on rabbit β-globin mRNA in rabbit reticulocyte lysate; type: biochemical; settings: CHX 10 mM; LTM at 1/10,000th of the CHX concentration
# [6] = tested on: HEK 293T cells; assay: Polysome profiles in cells; type: cell-based; settings: 30 min
# [7] = tested on: rabbit reticulocyte lysate with rabbit β-globin RNA; assay: Polysome profiles in vitro; type: biochemical; settings: cell free system, 15 min
# [8] = target: pre-assembled initiation complexes (Saccharomyces cerevisiae, UniProt P02406+P0CX27); assay: Reconstituted translation elongation, tripeptide; type: biochemical; settings: 200 µM
# [9] = target: binding of deacylated tRNA to the E-site of ribosomes (Oryctolagus cuniculus, UniProt G1SNY0+G1T040); assay: Deacylated tRNA binding to ribosomes; set-up: species or system rabbit
# Method in brief: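 Deacylated tRNA was 3′-end labelled with [32P] and diluted to 80,000 cpm/pmol. Inhibitor was at graded concentrations; 4 µM unlabelled deacylated tRNA was the control. Samples were diluted with 1 ml buffer, filtered through nitrocellulose, washed 5× and scintillation counted.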
# [10] = tested on: HeLa, MDA-MB231 and Jurkat T cells; assay: Cell proliferation screen by [3H]-thymidine incorporation; type: cell-based; settings: 2.5 µM, 24 h
# Method in brief: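 Each of the three cell lines was exposed to test compound at 2.5 µM for 24 h. [3H]-thymidine was then applied to monitor cellular DNA synthesis as the proliferation read-out.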
# [11] = tested on: cap-dependent and EMCV, HCV, CrPV IRES-mediated translation; assay: IRES dual luciferase reporter assay in rabbit reticulocyte lysate; type: biochemical; settings: HCV and CrPV IRES reporters
# [12] = target: ribosomes, eEF1A and eEF2 (Oryctolagus cuniculus, UniProt G1SNY0+G1T040); assay: Polyphenylalanine synthesis on a poly; type: biochemical, rabbit; settings: 200 µM
# [13] = tested on: P388 lymphoma; settings: cited from earlier work
# [14] = tested on: Candida; settings: cited from earlier work
# [15] = tested on: breast cancer cell lines; assay: Proliferation of breast cancer cell lines by [3H]thymidine incorporation; type: cell-based; settings: array of breast cancer cell lines, 24 h
# [16] = tested on: MCF10A; assay: Proliferation of non-tumorigenic breast cell line by [3H]thymidine incorporation; type: cell-based; settings: 24 h
# [17] = tested on: MDA MB 231 tumors; assay: Mouse xenograft model; type: in vivo, female nude mice; settings: 0.6 mg/kg every day for one month, intraperitoneal
# Method in brief: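 Two million MDA MB 231 cells were injected subcutaneously into female nude mice. Once tumours were palpable, mice received 0.6 mg/kg test compound or solvent alone daily for one month.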
# [18] = target: peptide bond formation on ribosomes (Oryctolagus cuniculus, UniProt G1SNY0+G1T040); assay: Peptidyl transfer; type: biochemical, rabbit; settings: LTM even at millimolar concentrations
# [19] = tested on: translation; settings: cited from earlier work
# [20] = tested on: translation in vitro; assay: In vitro translation; type: biochemical
# Chain of pre-assembled initiation complexes (P02406 2-149 limits assumed): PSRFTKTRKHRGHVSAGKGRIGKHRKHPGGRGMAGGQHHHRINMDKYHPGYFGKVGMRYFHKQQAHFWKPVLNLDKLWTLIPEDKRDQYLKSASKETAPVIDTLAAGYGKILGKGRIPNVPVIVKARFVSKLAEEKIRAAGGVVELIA
# Chain of pre-assembled initiation complexes (P0CX27 2-106 limits assumed): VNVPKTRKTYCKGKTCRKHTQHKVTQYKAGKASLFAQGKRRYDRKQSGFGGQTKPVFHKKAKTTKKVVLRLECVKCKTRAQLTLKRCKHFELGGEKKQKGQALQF
compound,measurement,setting,value
"Cc1c2oc3c(C)ccc(C(=O)N[C@@H]4C(=O)N[C@H](C(C)C)C(=O)N5CCC[C@H]5C(=O)N(C)CC(=O)N(C)[C@@H](C(C)C)C(=O)O[C@@H]4C)c3nc-2c(C(=O)N[C@@H]2C(=O)N[C@H](C(C)C)C(=O)N3CCC[C@H]3C(=O)N(C)CC(=O)N(C)[C@@H](C(C)C)C(=O)O[C@@H]2C)c(N)c1=O [Actinomycin D, reference compound] (I: T[dV]P[Sar][NMeV] / II: T[dV]P[Sar][NMeV]; ester I:1-I:C, II:1-II:C; linker I:N-II:N via Actinocin(9to1))",Effect on transcription,[1],concomitantly blocked transcription and translation
same,Effect on protein synthesis (translation),[2],concomitantly blocked transcription and translation
"C[C@@H]1C[C@@H]([C@H](O)CC2CC(=O)NC(=O)C2)C(=O)[C@@H](C)C1 [CHX, cycloheximide, reference compound]",Effect on transcription,[1],only affected transcription at very high doses
same,Effect on eEF1A-mediated binding of aminoacyl-tRNA,[3],not inhibited
same,Effect on eEF2-mediated translocation (phenylalanyl puromycin formation),[4],inhibited phenylalanyl puromycin formation
same,"Toeprint titration, ribosome arrest",[5],about half the ribosomal population to stop at the very first codon
same,Effect on protein synthesis (translation),[2],strongly inhibited translation
same,Effect on polysome profile in cells,[6],little difference between CHX and solvent control
same,Effect on polysome profile in vitro,[7],causing accumulation of 80S ribosomes
same,Effect on tripeptide formation,[8],"similar, albeit less pronounced effect"
same,Concentration causing a detectable decrease in the amount of bound tRNA,[9],10 mM
CO[C@@H](/C=C/CC/C=C/C(=O)O)[C@@H](O)[C@H](C)[C@@H](O)/C(C)=C/[C@H](C)C(=O)CCCC1CC(=O)NC(=O)C1 [Dorrigocin B],Effect on protein synthesis (translation),[2],no inhibitory effect; also recorded: abolished any inhibitory activity
same,Inhibition of cell proliferation ([3H]-thymidine incorporation),[10],neither compound affected cell proliferation
"CO[C@H]1/C=C/CC/C=C/C(=O)O[C@@H](/C(C)=C/[C@H](C)C(=O)CCCC2CC(=O)NC(=O)C2)[C@@H](C)[C@@H]1O [Isomigrastatin, isomigrastatin]",Effect on transcription,[1],without a significant impact on transcription
same,Effect on protein synthesis (translation),[2],exclusively inhibited protein synthesis
same,Inhibition of cell proliferation ([3H]-thymidine incorporation),[10],highly active
"C/C(=C\[C@H](C)C(=O)C[C@H](O)CC1CC(=O)NC(=O)C1)[C@@H]1OC(=O)/C=C/CC/C=C/C=C\[C@@H]1C [LTM, lactimidomycin]",Effect on transcription,[1],without a significant impact on transcription
same,Effect on eEF1A-mediated binding of aminoacyl-tRNA,[3],not inhibited
same,Effect on cap-dependent and IRES-mediated translation,[11],inhibited translation from all three constructs to a similar degree
same,Effect on eEF2-mediated translocation (phenylalanyl puromycin formation),[4],inhibited phenylalanyl puromycin formation
same,"Toeprint titration, ribosome arrest",[5],arrested the ribosome on the start codon
same,Effect on polyphenylalanine synthesis,[12],inhibited polyphenylalanine synthesis
same,Survival of mice with P388 lymphoma,[13],extended the survival
same,Potency as inhibitor of translation relative to CHX,[2],about 10 fold
same,Effect on protein synthesis (translation),[2],exclusively inhibited protein synthesis
same,Sensitivity of Candida,[14],resistant
same,"IC50 concentrations, cell growth",[15],low nanomolar range
same,Inhibition of growth of non-tumorigenic cells,[16],higher doses were necessary
same,Effect on polysome profile in cells,[6],large increase in 80S ribosomes accompanied by depletion of polysomes
same,Effect on polysome profile in vitro,[7],causing accumulation of 80S ribosomes
same,Inhibition of cell proliferation ([3H]-thymidine incorporation),[10],most potent inhibitor of cell proliferation; also recorded: highly active
same,Effect on tripeptide formation,[8],greatly slowed down tripeptide formation
same,Effect on tumor growth in vivo,[17],appreciable effect on tumor growth
same,Effect on peptide bond formation (methionyl-puromycin),[18],did not affect peptide bond formation
"CO[C@H]1/C=C/CC/C=C/C(=O)O[C@H]([C@H](C)C(=O)CCCC2CC(=O)NC(=O)C2)/C(C)=C\[C@@H](C)[C@@H]1O [Migrastatin, migrastatin]",Effect on protein synthesis (translation),[2],no inhibitory effect
same,Inhibition of cell proliferation ([3H]-thymidine incorporation),[10],neither compound affected cell proliferation
"CC(/C=C/C(C)=C/[C@@H]1Cc2nc(cs2)[C@@H](C)C[C@@H](N)CC(=O)O[C@@H](C)C/C(C)=C/C=C\C(=O)O1)=C\CN(C)C [PatA, Pateamine A, reference compound]",Effect on cap-dependent and IRES-mediated translation,[11],allowed translation off the HCV IRES
"CSC[S@+]([O-])C[C@H](CO)NC(=O)/C=C/c1c(C)[nH]c(=O)[nH]c1=O [Sparsomycin, reference compound]",Effect on peptide bond formation (methionyl-puromycin),[18],prevented methyionyl-puromycin synthesis
C=C/C(C)=C/[C@H](C)C(=O)C[C@H](O)CC1CC(=O)NC(=O)C1 [Streptimidone],Inhibition of translation,[19],inhibits translation
"C/C(=C\[C@H](C)C(=O)C[C@H](O)CC1CC(=O)NC(=O)C1)[C@@H]1OC(=O)CCCC/C=C/C=C\[C@@H]1C [compound 7, 2H Lactimidomycin]",Inhibition of cell proliferation ([3H]-thymidine incorporation),[10],highly active
"CO[C@H]1/C=C/CC/C=C/C(=O)O[C@@H](/C(C)=C/[C@H](C)C(=O)/C=C/CC2CC(=O)NC(=O)C2)[C@@H](C)[C@@H]1O [compound 8, Didehydro Isomigrastatin]",Inhibition of cell proliferation ([3H]-thymidine incorporation),[10],highly active
"CCOC(=O)CO[C@@H](CC(=O)[C@@H](C)/C=C(\C)[C@@H]1OC(=O)/C=C/CC/C=C/C=C\[C@@H]1C)CC1CC(=O)NC(=O)C1 [compound 36, Ethylacetyl-Lactimidomycin]",Effect of modification on translation inhibitory activity of LTM,[20],did not significantly decrease the activity
